Data on 18 compounds can be found in PubChem BioAssay AID588322 (Southern Research Specialized Biocontainment Screening …, 2011).

A word on the IC50: it is the point on the concentration scale where inhibition reaches its midpoint.

Activity calls are given as the source filed them.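 How the source made its calls: active means compound blocking phage lysis by over 30% at some tested dose and judged capsule specific; inactive means the rest.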

The subject of one assay is E. coli EV36 T7 phage lysis, OD600 3 h. The experiment in a line: capsule-loss sensitization to T7 lysis – T7 phage, set 5, selectivity assay for bacterial capsule biogenesis inhibitors, dose response (AID 588322).
Conditions: not given
An outline of the steps:
(§1)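 material = Escherichia coli EV36, a K1:K-12 hybrid strain | medium = LB broth culture medium | probe or stimulus = T7 phage added after compound pre-incubation | incubation = 1.5 h compound at 37 °C, then 3 h post-infection | detection = OD600 absorbance at 3 h post-infection | read-out basis = Capsule-loss-dependent T7 phage lysis judged from culture OD600 | repeats = quadruplicate per concentration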
Take `O=C(Nc1cc(-c2ccccc2)sc1C(=O)O)c1cccs1`: the IC50 is 7.11 µM (inactive).

Turning to `O=C(Nc1cc(-c2ccccc2)sc1C(=O)O)c1cccc(Cl)c1`, the IC50 was 33.4 µM (inactive).

For `Cc1c(C(=O)Nc2cc(-c3ccccc3)sc2C(=O)O)oc2ccccc12`, the IC50 was 30.1 µM (inactive).

`O=C(Nc1cc(-c2ccccc2)sc1C(=O)O)c1ccc(Cl)s1`: the IC50 was 15 µM (inactive).

As for `CCOc1ccc(-c2cc(NC(=O)c3c(F)cccc3F)c(C(=O)O)s2)cc1`, the IC50 is 0.71 µM (inactive).

Consider `Cc1ccc(C(=O)Nc2cc(-c3ccccc3)sc2C(=O)O)s1`, for which the IC50 is 41.7 µM (inactive). Still for that read-out and setting: the value for `O=C(Nc1cc(-c2ccccc2)sc1C(=O)O)c1cccc(F)c1` was 29.4 µM (inactive); that for `O=C(Nc1cc(-c2ccccc2)sc1C(=O)O)c1ccc(Br)o1` was 8.13 µM (inactive). Still for that read-out and setting: to `O=C(Nc1cc(-c2ccccc2)sc1C(=O)O)c1ccc2c(c1)OCCO2` belongs 12.7 µM (inactive); to `CCOc1ccc(-c2cc(NC(=O)c3cccc(Cl)c3)c(C(=O)O)s2)cc1`, 4.25 µM (inactive). Still for that read-out and setting: to `O=C(O)c1sc(-c2ccccc2)cc1NC(=O)C1CCCC1` belongs 57.4 µM (inactive); to `O=C(Nc1cc(-c2ccccc2)sc1C(=O)O)c1cc2ccccc2o1`, 7.11 µM (inactive).

For the compound `O=C(Nc1cc(-c2ccccc2)sc1C(=O)O)c1cc(Cl)c2c(c1)OCCO2`, the IC50 is 16 µM (inactive). For the compound `O=C(O)c1sc(-c2ccccc2)cc1NC(=O)C1CCCCC1`, the IC50 was 55 µM (inactive). With `CCOc1ccc(-c2cc(NC(=O)c3ccc(OC)c(OC)c3)c(C(=O)O)s2)cc1`, the IC50 is 7.72 µM (inactive).

Test system in a further assay: not listed separately
The assay is described as above. The following applies: E. coli EV36 T7 phage lysis, OD600 3 h; at 100 µM (top of the series). In a few lines: as §1
As for `CCOc1ccc(-c2cc(NC(=O)c3c(F)cccc3F)c(C(=O)OC)s2)cc1`, the cell growth (A600 at 3 h p.i., % of EV36+DMSO+T7 control); lower = more lysis was 114% (inactive). On the same count and under the same terms, to `COC(=O)c1sc(-c2ccccc2)cc1NC(=O)c1c(F)cccc1F` belongs 111% (inactive); to `Cc1onc(-c2ccccc2)c1C(=O)Nc1cc(-c2ccccc2)sc1C(=O)O`, 104% (inactive).
